Key:
Rattus norvegicus [1] = assay: Biodistribution of the radiolabeled compound (2-5 uCi) in rat blood 15 mins after i.v. administration; assay type: ADME, organism-based; conditions: in vivo, iv, 0.25 h
Procedure, shortened: (§1)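 Rats given the 99mTc complex iv. At set times, blood was drawn by cardiac puncture and the animals were killed at once by cardiectomy. Organs were excised, weighed and gamma-counted. Percent dose per organ was found by comparing tissue radioactivity with suitable dilutions of the injected dose.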

Rattus norvegicus [2] = assay: Biodistribution of the radiolabeled compound (2-5 uCi) in rat blood 65 mins after i.v. administration; assay type: ADME, organism-based; conditions: in vivo, iv; procedure, shortened: as §1
Rattus norvegicus [3] = assay: Biodistribution of the radiolabeled compound (2-5 uCi) in rat brain 15 mins after i.v. administration; assay type: ADME, organism-based; conditions: in vivo, iv, 0.25 h; procedure, shortened: as §1
Rattus norvegicus [4] = assay: Biodistribution of the radiolabeled compound (2-5 uCi) in rat brain 2 mins after i.v. administration; assay type: ADME, organism-based; conditions: in vivo, iv; procedure, shortened: as §1
Rattus norvegicus [5] = assay: Biodistribution of the radiolabeled compound (2-5 uCi) in rat brain 65 mins after i.v. administration; assay type: ADME, organism-based; conditions: in vivo, iv; procedure, shortened: as §1
Rattus norvegicus [6] = assay: Biodistribution of the radiolabeled compound (2-5 uCi) in rat heart 15 mins after i.v. administration; assay type: ADME, organism-based; conditions: in vivo, iv, 0.25 h; procedure, shortened: as §1
Rattus norvegicus [7] = assay: Biodistribution of the radiolabeled compound (2-5 uCi) in rat heart 2 mins after i.v. administration; assay type: ADME, organism-based; conditions: in vivo, iv; procedure, shortened: as §1
Rattus norvegicus [8] = assay: Biodistribution of the radiolabeled compound (2-5 uCi) in rat heart 65 mins after i.v. administration; assay type: ADME, organism-based; conditions: in vivo, iv; procedure, shortened: as §1
Rattus norvegicus [9] = assay: Biodistribution of the radiolabeled compound (2-5 uCi) in rat kidney 15 mins after i.v. administration; assay type: ADME, organism-based; conditions: in vivo, iv, 0.25 h; procedure, shortened: as §1
Rattus norvegicus [10] = assay: Biodistribution of the radiolabeled compound (2-5 uCi) in rat kidney 2 mins after i.v. administration; assay type: ADME, organism-based; conditions: in vivo, iv; procedure, shortened: as §1
Rattus norvegicus [11] = assay: Biodistribution of the radiolabeled compound (2-5 uCi) in rat kidney 65 mins after i.v. administration; assay type: ADME, organism-based; conditions: in vivo, iv; procedure, shortened: as §1
Rattus norvegicus [12] = assay: Biodistribution of the radiolabeled compound (2-5 uCi) in rat liver 15 mins after i.v. administration; assay type: ADME, organism-based; conditions: in vivo, iv, 0.25 h; procedure, shortened: as §1
Rattus norvegicus [13] = assay: Biodistribution of the radiolabeled compound (2-5 uCi) in rat liver 2 mins after i.v. administration; assay type: ADME, organism-based; conditions: in vivo, iv; procedure, shortened: as §1
Rattus norvegicus [14] = assay: Biodistribution of the radiolabeled compound (2-5 uCi) in rat liver 65 mins after i.v. administration; assay type: ADME, organism-based; conditions: in vivo, iv; procedure, shortened: as §1
Rattus norvegicus [15] = assay: Biodistribution of the radiolabeled compound (2-5 uCi) in rat lung 15 mins after i.v. administration; assay type: ADME, organism-based; conditions: in vivo, iv, 0.25 h; procedure, shortened: as §1
Rattus norvegicus [16] = assay: Biodistribution of the radiolabeled compound (2-5 uCi) in rat lung 2 mins after i.v. administration; assay type: ADME, organism-based; conditions: in vivo, iv; procedure, shortened: as §1
Rattus norvegicus [17] = assay: Biodistribution of the radiolabeled compound (2-5 uCi) in rat lung 65 mins after i.v. administration; assay type: ADME, organism-based; conditions: in vivo, iv; procedure, shortened: as §1
Rattus norvegicus [18] = assay: Biodistribution of the radiolabeled compound (2-5 uCi) in rat muscle 15 mins after i.v. administration; assay type: ADME, organism-based, Muscle tissue; conditions: in vivo, iv, 0.25 h; procedure, shortened: as §1
Rattus norvegicus [19] = assay: Biodistribution of the radiolabeled compound (2-5 uCi) in rat muscle 2 mins after i.v. administration; assay type: ADME, organism-based, Muscle tissue; conditions: in vivo, iv; procedure, shortened: as §1
Rattus norvegicus [20] = assay: Biodistribution of the radiolabeled compound (2-5 uCi) in rat skin 15 mins after i.v. administration; assay type: ADME, organism-based, Zone of skin; conditions: in vivo, iv, 0.25 h; procedure, shortened: as §1
Rattus norvegicus [21] = assay: Biodistribution of the radiolabeled compound (2-5 uCi) in rat skin 2 mins after i.v. administration; assay type: ADME, organism-based, Zone of skin; conditions: in vivo, iv; procedure, shortened: as §1
Rattus norvegicus [22] = assay: Biodistribution of the radiolabeled compound (2-5 uCi) in rat skin 65 mins after i.v. administration; assay type: ADME, organism-based, Zone of skin; conditions: in vivo, iv; procedure, shortened: as §1
Rattus norvegicus [23] = assay: Biodistribution of the radiolabeled compound (2-5 uCi) in rat spleen 15 mins after i.v. administration; assay type: ADME, organism-based; conditions: in vivo, iv, 0.25 h; procedure, shortened: as §1
Rattus norvegicus [24] = assay: Biodistribution of the radiolabeled compound (2-5 uCi) in rat spleen 2 mins after i.v. administration; assay type: ADME, organism-based; conditions: in vivo, iv; procedure, shortened: as §1
Rattus norvegicus [25] = assay: Biodistribution of the radiolabeled compound (2-5 uCi) in rat spleen 65 mins after i.v. administration; assay type: ADME, organism-based; conditions: in vivo, iv; procedure, shortened: as §1
[26] = Partition coefficient in buffer containing 0.1 M NH4PF6; assay type: ADME; conditions: octanol/water
Procedure, shortened: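 The 99mTc complex was mixed with 3 g each of 1-octanol and 50 mM phosphate buffer pH 7.4 containing 0.1 M NH4PF6. Tubes were vortexed three times for 1 min at room temperature and centrifuged 5 min. Weighed samples of each layer were gamma-counted. PC = counts per gram in octanol / counts per gram in aqueous.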

[27] = Partition coefficient in buffer containing 0.1 M NaCl; assay type: ADME; conditions: octanol/water
Procedure, shortened: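 Octanol/buffer partition: the 99mTc complex was shaken with 3 g 1-octanol plus 3 g 50 mM phosphate pH 7.4 containing 0.1 M NaCl. Vortexing was 3 × 1 min at room temperature, followed by 5 min centrifugation. Weighed samples from both layers were gamma-counted. Ratio = octanol counts/g over aqueous counts/g.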

Rattus norvegicus [28] = assay: Biodistribution of the radiolabeled compound (2-5 uCi) in rat blood 2 mins after i.v. administration; assay type: ADME, organism-based; conditions: in vivo, iv; procedure, shortened: as §1
Rattus norvegicus [29] = assay: Biodistribution of the radiolabeled compound (2-5 uCi) in rat muscle 65 mins after i.v. administration; assay type: ADME, organism-based, Muscle tissue; conditions: in vivo, iv; procedure, shortened: as §1
Rattus norvegicus [30] = assay: Heart/blood ratio of the radiolabeled compound (2-5 uCi) in rat 15 mins after i.v. administration; conditions: in vivo, iv, 0.25 h
Rattus norvegicus [31] = assay: Heart by blood ratio of the radiolabeled compound (2-5 uCi) in rat 2 mins after i.v. administration; conditions: in vivo, iv
Rattus norvegicus [32] = assay: Heart by blood ratio of the radiolabeled compound (2-5 uCi) in rat 65 mins after i.v. administration; conditions: in vivo, iv

Structure (SMILES) | Biodistribution (Rattus norvegicus [1]) [dose/organ %] | Biodistribution (Rattus norvegicus [2]) [dose/organ %] | Biodistribution (Rattus norvegicus [3]) [dose/organ %] | Biodistribution (Rattus norvegicus [4]) [dose/organ %] | Biodistribution (Rattus norvegicus [5]) [dose/organ %] | Biodistribution (Rattus norvegicus [6]) [dose/organ %] | Biodistribution (Rattus norvegicus [7]) [dose/organ %] | Biodistribution (Rattus norvegicus [8]) [dose/organ %] | Biodistribution (Rattus norvegicus [9]) [dose/organ %] | Biodistribution (Rattus norvegicus [10]) [dose/organ %] | Biodistribution (Rattus norvegicus [11]) [dose/organ %] | Biodistribution (Rattus norvegicus [12]) [dose/organ %] | Biodistribution (Rattus norvegicus [13]) [dose/organ %] | Biodistribution (Rattus norvegicus [14]) [dose/organ %] | Biodistribution (Rattus norvegicus [15]) [dose/organ %] | Biodistribution (Rattus norvegicus [16]) [dose/organ %] | Biodistribution (Rattus norvegicus [17]) [dose/organ %] | Biodistribution (Rattus norvegicus [18]) [dose/organ %] | Biodistribution (Rattus norvegicus [19]) [dose/organ %] | Biodistribution (Rattus norvegicus [20]) [dose/organ %] | also measured
CC(C)(S)CN1CCN(CC(C)(C)S)CC1 | 2 | 0.7 | 0.01 | 0.03 | 0.003 | 0.1 | 0.21 | 0.07 | 9.43 | 15.71 | 1.09 | 29.63 | 31.81 | 20.2 | 0.23 | 0.62 | 0.12 | 10.12 | 10.67 | 14.13 | Biodistribution (Rattus norvegicus [21]): 6.65 dose/organ %; Biodistribution (Rattus norvegicus [22]): 7.13 dose/organ %; Biodistribution (Rattus norvegicus [23]): 0.25 dose/organ %; Biodistribution (Rattus norvegicus [24]): 0.57 dose/organ %; Biodistribution (Rattus norvegicus [25]): 0.08 dose/organ %; Partition coefficient [26]: 10.75; Partition coefficient [27]: 1.09; Biodistribution (Rattus norvegicus [28]): 7.16 dose/organ %; Biodistribution (Rattus norvegicus [29]): 5.06 dose/organ %; heart/blood ratio (Rattus norvegicus [30]): 0.5; heart/blood ratio (Rattus norvegicus [31]): 0.29; heart/blood ratio (Rattus norvegicus [32]): 1
CC(C)(S)CN1CCCN(CC(C)(C)S)CC1 | 1.14 | 0.77 | 0.01 | 0.04 | 0.007 | 0.38 | 0.42 | 0.37 | 15.9 | 19.37 | 4.26 | 27.48 | 25.92 | 15.23 | 0.28 | 0.56 | 0.23 | 6.98 | 9.08 | 5.16 | Biodistribution (Rattus norvegicus [21]): 7.45 dose/organ %; Biodistribution (Rattus norvegicus [22]): 6.8 dose/organ %; Biodistribution (Rattus norvegicus [23]): 0.26 dose/organ %; Biodistribution (Rattus norvegicus [24]): 0.41 dose/organ %; Biodistribution (Rattus norvegicus [25]): 0.22 dose/organ %; Partition coefficient [26]: 11.5; Partition coefficient [27]: 1.19; Biodistribution (Rattus norvegicus [28]): 3.57 dose/organ %; Biodistribution (Rattus norvegicus [29]): 8.66 dose/organ %; heart/blood ratio (Rattus norvegicus [30]): 3.33; heart/blood ratio (Rattus norvegicus [31]): 1.18; heart/blood ratio (Rattus norvegicus [32]): 4.8

From ChEMBL document CHEMBL1126014, “New conformationally restricted 99mTc N2S2 complexes as myocardial perfusion imaging agents” (J Med Chem, 1992)
